In publication PMC3121894 (Journal of molecular biology, 2011):
Like-named read-outs stand apart in the source and are kept apart here. One block for each compound: values may come before it. Where a SMILES comes first, the peptide text is derived from it. The star is where a group is joined. 5FAM = O=C1OC2(c3ccc(O)cc3Oc3cc(O)ccc32)c2ccc(C(=O)*)cc21

Legend:
SRPK1 [1] = target: T1, SRPK1 (Homo sapiens, UniProt Q96SB4); experiment: Fluorescent Arg-Ser peptide binding, SRPK1; conditions: for fluorescence emission change: addition of SRPK1 (25, 50, 75 nM) to 10 nM peptide
SRPK1(ΔN) [2] = experiment: Fluorescent Arg-Ser peptide binding, SRPK1; conditions: removal of the N-terminus; both peptides
SRPK1 [3] = target: T1, SRPK1; format: biochemical; conditions: steady-state kinetic studies; data not shown
SRPK1 [4] = target: T1, SRPK1; experiment: Steady-state kinetic phosphorylation assay, SRPK1; format: biochemical
Summary of the method: (§1)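 His6-tagged kinase (full length, N-terminal deletion, or SID deletion with RRQ linker) from E. coli BL21(DE3), Ni-purified; refolded His6-SRSF1 substrate. Reaction: 50 mM MOPS pH 7.4, 10 mM Mg2+, 1 mg/mL BSA, 23 °C, started with 100 μM 32P-ATP (600-1000 cpm/pmol). Quenched in SDS loading buffer; bands excised and counted. Initial velocities vs total SRSF1 or ATP fit to Michaelis-Menten; kcat = Vmax/total enzyme.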

SRPK1(ΔN) [5] = experiment: Steady-state kinetic phosphorylation assay, SRPK1; format: biochemical; conditions: for Km: substrate SRSF1, pH 7.4, 23° C
Summary of the method: as §1

SRPK1(ΔS) [6] = experiment: Steady-state kinetic phosphorylation assay, SRPK1; format: biochemical; conditions: for Km: substrate SRSF1, pH 7.4, 23° C
Summary of the method: as §1

SRPK1(ΔN) [7] = experiment: Competition assay; format: biochemical; conditions: removal of the N-terminus; wt-SRSF1
Target sequence in this assay (Q96SB4 76-655 limits assumed, stated change not applied): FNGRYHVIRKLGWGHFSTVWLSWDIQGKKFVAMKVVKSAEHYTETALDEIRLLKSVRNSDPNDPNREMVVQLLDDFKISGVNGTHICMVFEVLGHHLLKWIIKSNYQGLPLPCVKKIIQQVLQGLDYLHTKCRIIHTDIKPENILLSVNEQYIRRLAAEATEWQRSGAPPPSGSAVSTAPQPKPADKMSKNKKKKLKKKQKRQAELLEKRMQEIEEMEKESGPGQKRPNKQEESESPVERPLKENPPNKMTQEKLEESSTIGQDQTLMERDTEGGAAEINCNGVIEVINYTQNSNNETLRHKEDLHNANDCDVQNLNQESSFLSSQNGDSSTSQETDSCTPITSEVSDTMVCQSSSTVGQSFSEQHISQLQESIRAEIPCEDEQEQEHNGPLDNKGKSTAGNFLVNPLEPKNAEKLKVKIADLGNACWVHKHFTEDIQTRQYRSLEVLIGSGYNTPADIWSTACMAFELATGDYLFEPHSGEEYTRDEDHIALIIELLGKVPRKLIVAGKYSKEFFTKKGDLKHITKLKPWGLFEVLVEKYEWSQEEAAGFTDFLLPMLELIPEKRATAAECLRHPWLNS

SRPK1(ΔS) [8] = experiment: Competition assay; format: biochemical; conditions: removal of the SID
SRPK1 [9] = target: T1, SRPK1; experiment: Single turnover phosphorylation, SRPK1; format: biochemical
SRPK1(ΔS) [10] = experiment: Single turnover phosphorylation, SRPK1; format: biochemical
SRPK1 [11] = target: T1, SRPK1; conditions: SRPK1 complex with SRSF1; ref [15]; [18]; cited from earlier work
SRPK1 [12] = target: T1, SRPK1; conditions: cited from earlier work
[13] = target: SRPK1 (SR-specific protein kinase 1), full-length wild type (UniProt Q96SB4); experiment: kinetic competition assay
[14] = target: SRPK1(ΔN), SRPK1 lacking the full-length N-terminus; experiment: kinetic competition assay
[15] = target: SRPK1(ΔS), SRPK1 lacking the spacer insert domain (SID); experiment: kinetic competition assay
[16] = SRPK1 2 μM, SRSF1 100 nM, ^32P-ATP start, double exponential fit
[17] = SRPK1 2 μM, SRSF1 100 nM, double exponential fit
[18] = wild-type kinase, single turnover

T1 sequence (Q96SB4 whole entry, species assumed): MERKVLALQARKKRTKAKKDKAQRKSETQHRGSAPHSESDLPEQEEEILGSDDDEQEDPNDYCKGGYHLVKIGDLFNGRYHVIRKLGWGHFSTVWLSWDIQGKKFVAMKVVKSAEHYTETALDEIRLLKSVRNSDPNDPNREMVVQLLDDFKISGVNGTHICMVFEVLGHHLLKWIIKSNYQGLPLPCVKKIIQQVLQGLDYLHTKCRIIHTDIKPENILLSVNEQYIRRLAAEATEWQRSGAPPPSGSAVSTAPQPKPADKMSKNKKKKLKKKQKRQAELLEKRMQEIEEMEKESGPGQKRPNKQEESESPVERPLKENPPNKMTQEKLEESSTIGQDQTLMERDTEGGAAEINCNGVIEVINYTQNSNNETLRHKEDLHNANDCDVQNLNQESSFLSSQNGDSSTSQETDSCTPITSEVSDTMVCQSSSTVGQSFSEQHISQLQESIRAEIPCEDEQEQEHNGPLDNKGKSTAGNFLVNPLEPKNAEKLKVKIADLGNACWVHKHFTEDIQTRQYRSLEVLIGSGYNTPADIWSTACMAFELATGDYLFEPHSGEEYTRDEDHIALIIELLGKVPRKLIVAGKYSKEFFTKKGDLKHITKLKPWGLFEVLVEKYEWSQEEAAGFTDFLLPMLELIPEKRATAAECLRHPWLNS
Sequence of SRPK1 (SR-specific protein kinase 1), full-length wild type (Q96SB4 whole entry): as the sequence (Q96SB4 whole entry, species assumed) above
Sequence of SRPK1(ΔN), SRPK1 lacking the full-length N-terminus (Q96SB4 71-655, stated change not applied): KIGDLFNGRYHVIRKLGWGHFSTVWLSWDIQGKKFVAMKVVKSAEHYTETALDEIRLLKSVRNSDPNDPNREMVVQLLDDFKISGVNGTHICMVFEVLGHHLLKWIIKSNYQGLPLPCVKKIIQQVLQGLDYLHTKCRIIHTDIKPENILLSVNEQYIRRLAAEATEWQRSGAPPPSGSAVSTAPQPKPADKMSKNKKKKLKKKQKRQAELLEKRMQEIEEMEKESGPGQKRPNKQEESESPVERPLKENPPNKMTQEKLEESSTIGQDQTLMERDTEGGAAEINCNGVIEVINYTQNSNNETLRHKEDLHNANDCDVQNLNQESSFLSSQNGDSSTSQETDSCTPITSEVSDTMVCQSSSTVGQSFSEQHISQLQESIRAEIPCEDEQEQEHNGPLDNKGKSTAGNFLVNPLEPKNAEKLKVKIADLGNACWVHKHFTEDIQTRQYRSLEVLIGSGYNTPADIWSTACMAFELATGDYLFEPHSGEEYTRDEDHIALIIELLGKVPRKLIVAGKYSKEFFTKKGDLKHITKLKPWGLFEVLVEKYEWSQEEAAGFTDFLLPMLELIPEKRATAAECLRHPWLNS

Compound: N=C(N)NCCC[C@H](NC(=O)c1ccc2c(c1)C(=O)OC21c2ccc(O)cc2Oc2cc(O)ccc21)C(=O)N[C@@H](CO)C(=O)N[C@@H](CCCNC(=N)N)C(=O)N[C@@H](CO)C(=O)N[C@@H](CCCNC(=N)N)C(=O)N[C@@H](CO)C(=O)N[C@@H](CCCNC(=N)N)C(=O)N[C@@H](CO)C(=O)N[C@@H](CCCNC(=N)N)C(=O)N[C@@H](CO)C(=O)N[C@@H](CCCNC(=N)N)C(=O)N[C@@H](CO)C(=O)N[C@@H](CCCNC(=N)N)C(=O)N[C@@H](CO)C(=O)N[C@@H](CCCNC(=N)N)C(=O)N[C@@H](CO)C(=O)O [Fl-(RS)8] (5FAM-RSRSRSRSRSRSRSRS-OH; N-terminus and C-terminus assumed)
fluorescence emission change (SRPK1 [1]): increases in the fluorescence emission spectra

Compound: Nc1ncnc2c1ncn2[C@@H]1O[C@H](COP(=O)(O)OP(=O)(O)OP(=O)(O)O)[C@@H](O)[C@H]1O [ATP, reference compound]
Km (SRPK1 [4]; read-out: Km,ATP (Km for ATP), substrate SRSF1, pH 7.4, 23° C): 5 ± 0.5 µM | increase of Km,ATP (SRPK1(ΔN) [5]; N-terminal deletion versus SRPK1): 2-5 fold | Km (SRPK1(ΔN) [5]; read-out: Km,ATP (Km for ATP), SRPK1(ΔN)): 9 ± 2 µM | increase of Km,ATP (SRPK1(ΔS) [6]; SID deletion versus SRPK1): 2-5 fold | Km (SRPK1(ΔS) [6]; read-out: Km,ATP (Km for ATP), SRPK1(ΔS)): 28 ± 7 µM

More lines, main results first:

reduction of peptide binding affinity (SRPK1(ΔN) [2]): about 15 fold
Compound: N=C(N)NCCC[C@H](NC(=O)c1ccc2c(c1)C(=O)OC21c2ccc(O)cc2Oc2cc(O)ccc21)C(=O)N[C@@H](CO)C(=O)N[C@@H](CCCNC(=N)N)C(=O)N[C@@H](CO)C(=O)N[C@@H](CCCNC(=N)N)C(=O)N[C@@H](CO)C(=O)N[C@@H](CCCNC(=N)N)C(=O)N[C@@H](CO)C(=O)N[C@@H](CCCNC(=N)N)C(=O)N[C@@H](CO)C(=O)N[C@@H](CCCNC(=N)N)C(=O)N[C@@H](CO)C(=O)N[C@@H](CCCNC(=N)N)C(=O)N[C@@H](CO)C(=O)N[C@@H](CCCNC(=N)N)C(=O)N[C@@H](CO)C(=O)N[C@@H](CCCNC(=N)N)C(=O)N[C@@H](CO)C(=O)N[C@@H](CCCNC(=N)N)C(=O)N[C@@H](CO)C(=O)N[C@@H](CCCNC(=N)N)C(=O)N[C@@H](CO)C(=O)N[C@@H](CCCNC(=N)N)C(=O)N[C@@H](CO)C(=O)N[C@@H](CCCNC(=N)N)C(=O)N[C@@H](CO)C(=O)N[C@@H](CCCNC(=N)N)C(=O)N[C@@H](CO)C(=O)N[C@@H](CCCNC(=N)N)C(=O)N[C@@H](CO)C(=O)N[C@@H](CCCNC(=N)N)C(=O)N[C@@H](CO)C(=O)O [Fl-(RS)16] (5FAM-RSRSRSRSRSRSRSRSRSRSRSRSRSRSRSRS-OH; N-terminus and C-terminus assumed)
fluorescence emission change (SRPK1 [1]): increases in the fluorescence emission spectra | affinity of 32-residue peptide compared to the 16-residue peptide (SRPK1 [1]; in all cases (SRPK1, SRPK1(ΔN), SRPK1(ΔS))): either equivalent or a 2-fold greater affinity | inhibition of SRSF1 phosphorylation (SRPK1 [3]): competitively inhibits SRSF1 phosphorylation

decrease of SR protein binding affinity (KI) (SRPK1(ΔN) [7]): 2-3 fold | effect of SID removal on KI / binding affinity (SRPK1(ΔS) [8]): no effect | rate constant, fast phase (SRPK1 [9]; [16]): 6 min⁻¹ | rate constant, slow phase (SRPK1 [9]; [16]): 0.2 min⁻¹ | amplitude, fast phase (SRPK1 [9]; [17]): 12 sites | amplitude, slow phase (SRPK1 [9]; [17]): 3 sites | extent of phosphorylation (SRPK1 [9]; SRPK1, single turnover): approx. 15 sites | time to completion of fast phase (SRPK1 [9]; [18]): 1 to 2 min | time to completion of slower phase (SRPK1 [9]; [18]): 20 to 30 min
Compound: SRSF1: human alternative splicing factor or ASF/SF2; prototype SR protein, SRPK1 substrate
kcat (SRPK1 [4]; 50 mM MOPS pH 7.4, 10 mM Mg^2+, 1 mg/mL BSA, ^32P-ATP, 23° C, Michaelis-Menten fit): 0.5 ± 0.033 s⁻¹ | Km (SRPK1 [4]; read-out: Km,SR (Km for SRSF1), substrate SRSF1, pH 7.4, 23° C): 0.12 ± 0.02 µM | increase of Km,SR (SRPK1(ΔN) [5]; SRPK1(ΔN) versus SRPK1): 3 fold | lowering of turnover (kcat) (SRPK1(ΔN) [5]; SRPK1(ΔN) versus SRPK1): about 5 fold | kcat (SRPK1(ΔN) [5]; SRPK1(ΔN), 50 mM MOPS pH 7.4, 10 mM Mg^2+, 1 mg/mL BSA, ^32P-ATP, 23° C, Michaelis-Menten fit): 0.108 ± 0.015 s⁻¹ | enhancement of catalysis by N-terminus (kcat/Km,SR) (SRPK1(ΔN) [5]; SRPK1 versus SRPK1(ΔN)): about 20 fold | Km (SRPK1(ΔN) [5]; read-out: Km,SR (Km for SRSF1), SRPK1(ΔN)): 0.63 ± 0.07 µM | effect of insert (SID) on Km,SR (SRPK1(ΔS) [6]; SRPK1(ΔS) versus SRPK1): no effect | lowering of turnover (kcat) (SRPK1(ΔS) [6]; SRPK1(ΔS) versus SRPK1): about 5 fold | kcat (SRPK1(ΔS) [6]; SRPK1(ΔS), 50 mM MOPS pH 7.4, 10 mM Mg^2+, 1 mg/mL BSA, ^32P-ATP, 23° C, Michaelis-Menten fit): 0.0733 ± 0.0067 s⁻¹ | enhancement of catalysis by insert (kcat/Km,SR) (SRPK1(ΔS) [6]; SRPK1 versus SRPK1(ΔS)): about 5 fold | Km (SRPK1(ΔS) [6]; read-out: Km,SR (Km for SRSF1), SRPK1(ΔS)): 0.12 ± 0.02 µM | extent of phosphorylation (SRPK1(ΔS) [10]): approx 13 sites | Kd (SRPK1 [11]): 20 to 50 nM | serines rapidly phosphorylated in RS1 (SRPK1 [12]; SRSF1, SRPK1, strict C-to-N-terminal direction, ref [7], [10]): 10-12 serines | additional serines slowly modified in RS2 (SRPK1 [12]; SRSF1, SRPK1, shown previously, ref none printed in this sentence): about 3 serines

Ki [13]: 150 nM | Ki [14]: 830 nM | Ki [15]: 140 nM
Compound: RS domain of SRSF1 (domain or fragment)
